Experimental data reported in ChEMBL document CHEMBL1772954, “Antifungal, cytotoxic and SAR studies of a series of N-alkyl, N-aryl and N-alkylphenyl-1,4-pyrrolediones and related compounds” (Bioorg Med Chem, 2011).
Values after ≈ are worked out from the molar mass of the structure shown.

Key:
[1] = tested on: Nannizzia gypsea; test: Antifungal activity against Microsporum gypseum C 115 2000; assay type: functional
Method in brief: (§1)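 Dermatophytes tested by CLSI M38-A2 microdilution in MOPS-buffered RPMI-1640 at pH 7.0. Inoculum 1-5 × 10^3 CFU/mL; compounds 250 to 0.24 µg/ml in twofold steps, final DMSO <1%. Incubated at 28 °C in a moist, dark chamber and read according to control growth. MIC is the lowest concentration with complete inhibition. MFC is the lowest concentration with no growth after duplicate subculture on SDA.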

[2] = tested on: Aspergillus niger; test: Antifungal activity against Aspergillus niger ATCC 9029; assay type: functional
Method in brief: (§2)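 Broth microdilution per CLSI M38-A2 in RPMI-1640 with MOPS at pH 7.0. Inoculum 1-5 × 10^3 CFU/mL, with twofold compound dilutions spanning 250-0.24 µg/ml (final DMSO <1%). Plates incubated at 35 °C, moist and dark, and read when the control fungus had grown. MIC is total growth inhibition. MFC comes from subculturing clear wells in duplicate onto SDA.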

[3] = tested on: Cryptococcus neoformans; test: Antifungal activity against Cryptococcus neoformans ATCC 32264; assay type: functional
Method in brief: (§3)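 CLSI M27-A3 broth microdilution in RPMI-1640 buffered to pH 7.0 with MOPS. Inoculum 1-5 × 10^3 CFU/mL. Compound twofold dilutions from 250 to 0.24 µg/ml, final DMSO <1%. Incubated at 35 °C in a moist, dark chamber and read at 48 h. MIC is the lowest concentration giving total growth inhibition. For MFC, 5 µL from clear wells was plated in duplicate on SDA; MFC is the lowest concentration with no growth.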

[4] = tested on: Saccharomyces cerevisiae; test: Antifungal activity against Saccharomyces cerevisiae ATCC 9763; assay type: functional; method in brief: as §3
[5] = tested on: SF-268; test: Cytotoxicity against human SF268 cells assessed as cell growth after 2 days by sulforhodamine B assay; assay type: functional; conditions: SF-268, 48 h
Method in brief: (§4)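 NCI cell lines were run by the Monks method: cells were plated with compounds from DMSO stocks and incubated 2 days at 37 °C in 5% CO2, in duplicate. Cells were fixed with cold TCA, stained with 0.4% SRB, and the bound dye was solubilized in 10 mM tris-base and read at 515 nm. The zero-day control was subtracted, and GI50 was taken from the curves.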

[6] = tested on: Aspergillus fumigatus; test: Antifungal activity against Aspergillus fumigatus ATCC 26934; assay type: functional; method in brief: as §2
[7] = tested on: Trichophyton mentagrophytes; test: Antifungal activity against Trichophyton mentagrophytes ATCC 9972; assay type: functional; method in brief: as §1
[8] = tested on: Candida albicans; test: Antifungal activity against Candida albicans ATCC 10213; assay type: functional; method in brief: as §3
[9] = Cytotoxicity against human erythrocytes assessed as hemolysis by spectrometric analysis; assay type: cell-based, Erythrocyte
Method in brief: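 Human heparinized red blood cells were washed in PBS at pH 7.0 and suspended at 4% in sterile 5% glucose. Compounds from DMSO stocks were diluted in 5% glucose to final concentrations of 250 to 0.24 µg/ml and incubated with the cells at 37 °C. Released hemoglobin was read at 540 nm. HC50 is the concentration giving 50% lysis relative to the drug-free value.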

[10] = tested on: Aspergillus flavus; test: Antifungal activity against Aspergillus flavus ATCC 9170; assay type: functional; method in brief: as §2
[11] = tested on: Candida tropicalis; test: Antifungal activity against Candida tropicalis C 131 2000; assay type: functional; method in brief: as §3
[12] = tested on: NCI-H460; test: Cytotoxicity against human H460 cells assessed as cell growth after 2 days by sulforhodamine B assay; assay type: functional; conditions: NCI-H460, 48 h; method in brief: as §4
[13] = tested on: MCF7; test: Cytotoxicity against human MCF7 cells assessed as cell growth after 2 days by sulforhodamine B assay; assay type: functional; conditions: MCF7, 48 h; method in brief: as §4
[14] = tested on: Trichophyton rubrum; test: Antifungal activity against Trichophyton rubrum C 113 2000; assay type: functional; method in brief: as §1

| Compound | MFC [1] [µg/mL] | MIC [1] [µg/mL] | MFC [2] [µg/mL] | MIC [2] [µg/mL] | MFC [3] [µg/mL] | MIC [3] [µg/mL] | MFC [4] [µg/mL] | MIC [4] [µg/mL] | GI50 [5] [µg/mL] | MFC [6] [µg/mL] | MIC [6] [µg/mL] | MFC [7] [µg/mL] | MIC [7] [µg/mL] | MFC [8] [µg/mL] | MIC [8] [µg/mL] | HC50 [9] [µg/mL] | MFC [10] [µg/mL] | MIC [10] [µg/mL] | MFC [11] [µg/mL] | MIC [11] [µg/mL] | also measured |
| --- | --- | --- | --- | --- | --- | --- | --- | --- | --- | --- | --- | --- | --- | --- | --- | --- | --- | --- | --- | --- | --- |
| Cc1ccc(N2C(=O)C=CC2=O)cc1 | 3.9 (≈ 20.8 µM) | 1.95 (≈ 10.4 µM) | 31.2 (≈ 167 µM) | 15.6 (≈ 83.5 µM) | 7.81 (≈ 41.7 µM) | 3.9 (≈ 20.8 µM) | 7.81 (≈ 41.7 µM) | 3.9 (≈ 20.8 µM) | > 10 | 62.5 (≈ 334 µM) | 31.2 (≈ 167 µM) | 7.81 (≈ 41.7 µM) | 1.95 (≈ 10.4 µM) | 31.2 (≈ 167 µM) | 15.6 (≈ 83.5 µM) | > 250 | 15.6 (≈ 83.5 µM) | 15.6 (≈ 83.5 µM) | 31.2 (≈ 167 µM) | 15.6 (≈ 83.5 µM) | GI50 [12]: > 10 µg/mL; GI50 [13]: > 10 µg/mL; MFC [14]: 3.9 µg/mL (≈ 20.8 µM); MIC [14]: 1.95 µg/mL (≈ 10.4 µM) |
| Cc1ccccc1N1C(=O)C=CC1=O | 7.81 (≈ 41.7 µM) | 3.9 (≈ 20.8 µM) | 62.5 (≈ 334 µM) | 15.6 (≈ 83.5 µM) | 7.81 (≈ 41.7 µM) | 7.81 (≈ 41.7 µM) | 7.81 (≈ 41.7 µM) | 7.81 (≈ 41.7 µM) | > 10 | 125 (≈ 668 µM) | 62.5 (≈ 334 µM) | 3.9 (≈ 20.8 µM) | 1.95 (≈ 10.4 µM) | 15.6 (≈ 83.5 µM) | 15.6 (≈ 83.5 µM) | > 250 | 62.5 (≈ 334 µM) | 62.5 (≈ 334 µM) | 31.2 (≈ 167 µM) | 15.6 (≈ 83.5 µM) | GI50 [12]: > 10 µg/mL; GI50 [13]: > 10 µg/mL; MFC [14]: 3.9 µg/mL (≈ 20.8 µM); MIC [14]: 1.95 µg/mL (≈ 10.4 µM) |
| CC1=CC(=O)N(Cc2ccccc2)C1=O | 7.81 (≈ 38.8 µM) | 3.9 (≈ 19.4 µM) | 125 (≈ 621 µM) | 62.5 (≈ 311 µM) | 31.2 (≈ 155 µM) | 15.6 (≈ 77.7 µM) | 62.5 (≈ 311 µM) | 31.2 (≈ 155 µM) | > 10 | 62.5 (≈ 311 µM) | 31.2 (≈ 155 µM) | 31.2 (≈ 155 µM) | 31.2 (≈ 155 µM) | 125 (≈ 621 µM) | 62.5 (≈ 311 µM) | > 250 | 125 (≈ 621 µM) | 62.5 (≈ 311 µM) | 250 (≈ 1240 µM) | 125 (≈ 621 µM) | GI50 [12]: > 10 µg/mL; GI50 [13]: > 10 µg/mL; MFC [14]: 7.81 µg/mL (≈ 38.8 µM); MIC [14]: 3.9 µg/mL (≈ 19.4 µM) |
